This is one part of a sample in which hits are shown more often than they occur.
STK33 kinase inh – blocks human STK33 kinase activity | hit rate 0.073% among 320,000 | AID 2661 | inhibition, % at 10 µM | purified STK33, MBP phosphorylation, ADP-Glo luminescence;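 active = inhibition at or above 25%, using the most active replicate where run in duplicate; inactive = inhibition below 25%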
GSK3A inh – human GSK-3 alpha kinase inhibition | P49840 | ADP-Glo luminescence, 60 min | inhibition, % at 10 µM | hit rate 0.1% among 320,000 | AID 2650;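 active = more than half of replicates show inhibition above 20%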;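 note: GST-tagged GSK-3 alpha with peptide substrate and 25 µM ATP; 0% = DMSO neutral wells and 100% = GW8510 positive control wells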
CDK5 p35 inh – blocks human CDK5/p35 kinase activity. Recombinant CDK5/p35, ADP-Glo luminescence, 60 min. hit rate 0.01% among 330,000. inhibition, % at 10 µM;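 active = highest replicate inhibition of at least 50% and at least 75% of replicates reaching 50%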;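 note: plate controls were DMSO neutral control for no effect and GW8510 at 10 µM for full effect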
DYRK1A inh – inhibitors of rat Dyrk1A kinase | ADP-Glo luminescence, NFATc1 peptide | inhibition, % at 12.5 µM | hit rate 0.43% among 310,000; in the data active = inhibition above about 50%;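 note: plate controls were vehicle with enzyme for no effect and no enzyme for full effect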
GSK3B inh – inhibitors of human GSK3beta kinase; hit rate 0.038% among 300,000; activity score (negative = inhibition), % at 10 µM; GST-GSK3beta kinase, ADP-Glo luminescence, 60 min; active compounds read low; AID 2097;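 active = more than half of replicate wells score below -50%, meaning over 50% inhibition versus plate controls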;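 note: 0% = median DMSO wells and -100% = median GW8510 positive control wells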
Target sequence (P49841 whole entry, looked up): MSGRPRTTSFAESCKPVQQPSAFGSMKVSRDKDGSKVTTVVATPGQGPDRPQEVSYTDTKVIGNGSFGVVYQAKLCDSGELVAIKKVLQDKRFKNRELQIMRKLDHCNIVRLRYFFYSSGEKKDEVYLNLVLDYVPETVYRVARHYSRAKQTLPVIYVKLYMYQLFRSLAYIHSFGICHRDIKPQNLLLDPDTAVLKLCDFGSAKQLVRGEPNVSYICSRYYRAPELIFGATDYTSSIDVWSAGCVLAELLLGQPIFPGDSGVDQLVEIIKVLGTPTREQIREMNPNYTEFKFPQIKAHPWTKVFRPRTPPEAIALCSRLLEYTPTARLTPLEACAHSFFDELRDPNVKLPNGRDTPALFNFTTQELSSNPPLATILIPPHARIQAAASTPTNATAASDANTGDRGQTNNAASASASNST
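Test system – GST-tagged human GSK3beta kinase, cell-free · Incubation – 60 min enzyme reaction, room temperature · Signal – ADP-Glo luminescence · Also added – peptide substrate and ATP at 25 µM · Controls – DMSO neutral wells and GW8510 at 20 µM as positive · Buffer or medium – Tris/MgCl2 kinase buffer · Measure – Luminescence-derived activity versus plate DMSO and GW8510 wells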
Dyrk1A artifact – interferes with ADP-Glo luciferase readout without Dyrk1A; shares compounds with DYRK1A inh; ADP-Glo luciferase artifact assay, no Dyrk1A, luminescence; AC50, µM (highest dose often 12 µM), for the others: at the top dose activity change, negative = inhibition; 1,300 tested, under 10 active;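 active = fitted half-maximal dose AC50 no more than ten times the top valid tested dose, with luminescence dropping as dose rises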
* hit, by the source's call; x = no result given.

SMILES	STK33 kinase inh	GSK3A inh	CDK5 p35 inh	DYRK1A inh	GSK3B inh	Dyrk1A artifact
COc1ccc(C(=O)OC(C)C(=O)NC2CCCc3ccccc32)cc1OC (stereo not drawn)	x	x	0	x	x	x
CCCOc1cccc(C(=O)N/N=C/c2ccoc2)c1	0	-2	0	3	-1	x
O=C(Nc1ccc2cn[nH]c2c1)c1ccccc1F	-2	-1	2	54*	-4	10%
c1coc(CNc2nc(-c3cccs3)cs2)c1	4	2	-2	-9	1	x
NC1=NC(=O)/C(=C/c2ccc(-c3ccc(S(N)(=O)=O)cc3)o2)S1	0	65*	40	77*	-2	13%
CCOC(=O)c1c(NC(=O)CSc2nc3ccc(OC)cc3[nH]2)sc2c1CC(C)(C)NC2(C)C	-1	1	0	12	-2	x
Cc1cc(NC(=O)C(C)SCC(=O)Nc2nc3c(F)cc(F)cc3s2)no1 (stereo not drawn)	11	-3	-2	-1	x	x
O=C(N/N=C/c1cn(-c2ccccc2)nc1-c1cccnc1)c1cccnc1	-1	0	-3	-1	-2	x
O=C(Nc1nc2ccc(Cl)cc2s1)C1CCCO1 (stereo not drawn)	9	1	-2	76*	-4	9%
CCCCCC1CC(CC(C)C(=O)Nc2nncs2)C(=O)O1 (stereo not drawn)	-3	1	0	57*	-2	9%
Cc1ccc(NC(=O)C2CC(=O)N(c3ccccc3Cl)C2)cc1S(=O)(=O)N1CCOCC1 (stereo not drawn)	x	x	1	2	x	x
C=CCSC1=NC(=O)/C(=C/c2cccs2)S1	-1	9	0	76*	x	8%
O=C1C(c2ccncc2)=C(O)c2ccccc21	27*	4	3	-2	-2	x
Cn1nnnc1Sc1ncnc2scc(-c3ccc(-c4ccccc4)cc3)c12	-1	2	0	-1	x	x
COc1ccc(C(=O)c2sc(Nc3ccccc3)nc2C)cc1	2	4	-1	4	0	x
CCOC(=O)C1CCCN(c2c(N3CCN(C4CCCCC4)CC3)c(=O)c2=O)C1 (stereo not drawn)	-1	-2	0	60*	1	6%
O=C(Nc1ccc(S(=O)(=O)NCc2ccco2)cc1)C1CCCCC1	5	8	1	0	1	x
COc1ccc(Nc2ncnc3ccccc23)c(OC)c1	2	-1	-1	11	2	x
COc1ccc(S(=O)(=O)Nc2ccccc2C(N)=O)cc1OC	-1	-2	0	-4	2	x
CC(C)CN(C(=O)COC(=O)CCc1nc2ccccc2s1)c1c(N)n(Cc2ccccc2)c(=O)[nH]c1=O	-1	-4	0	x	2	x
CCOC(=O)c1ccc(NC(=S)Nc2ccc(Br)cc2N)cc1	-1	-1	6	63*	6	8%
COc1ccc(Nc2nc(N)c(C(=O)c3ccc(F)cc3)s2)cc1	3	62*	6	-3	-45	x
Oc1ccc2ccc3[nH]cnc3c2c1	9	3	5	80*	3	11%
O=C(/C=C/c1ccccc1)Nc1nc(-c2ccncc2)cs1	-1	-9	-1	72*	x	8%
O=C1NC(=O)c2c(NC(=O)C3CCCO3)cccc21 (stereo not drawn)	1	8	7	x	-3	x
SMILES	STK33 kinase inh	GSK3A inh	CDK5 p35 inh	DYRK1A inh	GSK3B inh	Dyrk1A artifact
CCOC(=O)c1ccc(NC(=O)NNC(=O)CCc2ccc(OC)cc2)cc1	2	-4	2	2	-2	x
O=C(Nc1nc(-c2cccs2)cs1)c1ccco1	-4	-2	0	8	0	x
Cc1cc(=O)oc2ccc(OC(=O)c3cccc(S(=O)(=O)N4CCOCC4)c3)cc12	1	1	0	54*	-1	5%
COc1c2ccc(OCC/C(C)=C/C(=O)C=C(C)C)cc2nc2occc12	1	-2	-4	5	x	x
CCC(C)CCN1C(Nc2ccccc2)=NC[C@@H]1Cc1ccccc1 (stereo partly drawn)	-1	-3	0	57*	1	9%
COc1cc(C(C)=O)ccc1Oc1ncnc2c1cnn2-c1ccccc1	1	-1	-3	62*	2	8%
Cc1oc2ccc(O)c(CN3CCOCC3)c2c1C(=O)c1ccc(Cl)cc1	-1	9	1	9	1	x
Fc1ccc(-c2nnc3sc(C4COc5ccccc5O4)nn23)cc1 (stereo not drawn)	-1	5	0	68*	5	7%
COc1ccc2c3c([nH]c2c1)C(C)N(CCC(=O)NN)CC3 (stereo not drawn)	2	0	0	74*	4	10%
COc1ccc(C(=O)O/N=C(\N)c2ccccc2)cc1	26*	32	28	x	1	x
N#Cc1c(N)nc2c3c(sc(=N)c2c1N)NC(=O)CC3c1c(F)cccc1Cl (stereo not drawn)	0	5	-1	67*	-4	10%
Cc1cc(-c2ccc(C(=O)O)s2)cnc1N	-1	0	0	65*	-4	9%
CC(C)C[C@H](NC(=O)c1nc[nH]c1C(=O)NCc1ccc(CNC(=O)OC(C)(C)C)cc1)C(=O)OCc1ccccc1	0	-3	1	0	2	x
O=C(O)c1ccc(-c2ccc(/C=N/Nc3ccc([N+](=O)[O-])cc3)o2)cc1	1	1	0	7	0	x
O=C(CCCN1C(=O)c2ccccc2C1=O)Nc1ccc2c(c1)OCCO2	2	-10	0	-5	-2	x
COc1ccccc1NC(=S)N/N=C/c1ccc(O)cc1	5	8	4	51*	-1	11%
CCCCn1c(N2CCC(Cc3ccccc3)CC2)nc2c1c(=O)[nH]c(=O)n2C	2	-1	0	56*	-1	7%
COc1ccc(NC(=S)N2CCN(C(=O)c3ccco3)CC2)cc1OC	-1	x	0	-3	-1	x
COc1cccc(-c2nnc3sc(C4CCCCC4)nn23)c1	-1	20	1	53*	-28	6%
Oc1cccc(NC(=S)N=Nc2c(O)[nH]c3ccccc23)c1	7	x	3	51*	-5	12%
Cc1nc(-c2ccccc2)sc1C1(C)CC(c2ccc(OC(F)(F)F)cc2)=NO1 (stereo not drawn)	0	-1	-6	0	x	x
O=C1C=C(N2CCOCC2)c2ccccc2C1=O	5	-3	3	56*	4	9%
O=C(Nc1ncc2c(n1)-c1ccccc1CC2)c1ccc(Cl)cc1	-1	-2	2	59*	0	8%
O=S1(=O)N=C(N(Cc2cccs2)c2ccc(O)cc2)c2ccccc21	1	0	0	73*	-3	7%

Screening data deposited in PubChem by Broad Institute.
